The results in this text go back to ChEMBL document CHEMBL1131232, “New azole antifungals. 3. Synthesis and antifungal activity of 3-substituted-4(3H)-quinazolinones” (J Med Chem, 1998).

In brackets after ≈: the same amount, converted by molar mass.

What all share (assay type): functional
Experiment [1] is described as follows: In vitro for antifungal activity against 10 yeasts. The note with it: read-out: MIC. In a few lines: (§1)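 Agar dilution on Kimmig's agar with 0.5% glycerol, using ATCC strains or clinical isolates. Drug stocks were 800 μg/mL in 50% ethanol, tested as 2-fold dilutions from 80 to 0.03 μg/mL. Inocula were 10⁵ cfu/mL. […] Geometric means took >80 as 160 and ≤0.03 as 0.03.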

Experiment [2] in a line: In vitro antifungal activity against 6 filamentous fungi. The settings on record: read-out: MIC. Put shortly: as §1
For experiment [3], the system named is Candida albicans. The experiment can be described thus: In vivo antifungal activity against murine candidosis model after peroral administration with 1 mg/kg at various time intervals. (percent protection for 100% mortality with untreated group). The settings on record: route oral. In a few lines: (§2)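 Groups of 10 male mice were infected iv with 0.2 mL of C. albicans at 2 to 8×10^7 cfu/mL. Drug was given orally as a suspension in 1% Tween + 0.2% carboxymethylcellulose at 1, 4 and 24 h post-infection; controls got vehicle only. Survival was scored on days 3, 5, 7 and 9. Read-out was % survival on the day all untreated controls died, or on the day all mice given fluconazole at the same dose died.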

Experiment [4] concerns Candida albicans. The experiment can be described thus: In vivo antifungal activity against murine candidosis model after peroral administration with 1 mg/kg at various time intervals. (percent protection for 100% mortality with fluconazole-treated group.). The note with it: route oral. In a few lines: as §2
For experiment [5], the system named is Candida albicans. The experiment can be described thus: In vivo antifungal activity against murine candidosis model after peroral administration with 0.5 mg/kg at various time intervals. (percent protection for 100% mortality with untreated group). The settings on record: route oral. Put shortly:
as §2

The subject of experiment [6] is Candida albicans. The experiment can be described thus: In vivo antifungal activity against murine candidosis model after peroral administration with 0.5 mg/kg at various time intervals. (percent protection for 100% mortality with fluconazole-treated group.). The note with it: route oral. In a few lines:
as §2

In the case of `C[C@@H](n1cnc2cc(C(N)=O)ccc2c1=O)[C@](O)(Cn1cncn1)c1ccc(F)cc1F`, the MIC in experiment [1] is 25 µg/mL (≈ 56.8 µM); in experiment [2] it was > 80 µg/mL.
With `Cc1cccc2ncn([C@H](C)[C@](O)(Cn3cncn3)c3ccc(F)cc3F)c(=O)c12`, the Protection in the experiment with Candida albicans [3] and in the experiment on Candida albicans [4] was 0% throughout. Further, the MIC stood at 2.6 µg/mL (≈ 6.32 µM) in experiment [1] and 40 µg/mL (≈ 97.2 µM) in experiment [2].
As to `C[C@@H](n1cnc2cc(NN)ccc2c1=O)[C@](O)(Cn1cncn1)c1ccc(F)cc1F`, the MIC was 15 µg/mL (≈ 35.1 µM) in experiment [1] and > 80 µg/mL in experiment [2].
For the compound `C[C@@H](n1cnc2cc(C#N)ccc2c1=O)[C@](O)(Cn1cncn1)c1ccc(F)cc1F`, the Protection in the experiment on Candida albicans [3] stood at 10%; in the experiment on Candida albicans [4], 0%. For the same compound, the minimum inhibitory concentration (MIC) in experiment [1] was found to be 0.8 µg/mL (≈ 1.89 µM); in experiment [2], 3.5 µg/mL (≈ 8.29 µM).
Regarding `C[C@@H](n1cnc2cccc(Cl)c2c1=O)[C@](O)(Cn1cncn1)c1ccc(F)cc1F`, the Protection in the experiment on Candida albicans [3] and with Candida albicans [4] was 0% throughout. Moreover, the MIC turned out to be 3.1 µg/mL (≈ 7.18 µM) in experiment [1] and 71 µg/mL (≈ 164 µM) in experiment [2].
On to `C[C@@H](n1cnc2cc(C(F)(F)F)ccc2c1=O)[C@](O)(Cn1cncn1)c1ccc(F)cc1F`, for which the Protection in the experiment with Candida albicans [5] is 100%; with Candida albicans [6], 60%. The MIC turned out to be 0.7 µg/mL (≈ 1.5 µM) in experiment [1] and 2.2 µg/mL (≈ 4.73 µM) in experiment [2].
Regarding `C[C@@H](n1cnc2cc(N3CCOCC3)ccc2c1=O)[C@](O)(Cn1cncn1)c1ccc(F)cc1F`, the Protection with Candida albicans [5] is listed as 20%; with Candida albicans [6], 0%. The MIC is 1.9 µg/mL (≈ 3.94 µM) in experiment [1] and 35 µg/mL (≈ 72.5 µM) in experiment [2].
With `Cc1nc2cc(Cl)ccc2c(=O)n1[C@H](C)[C@](O)(Cn1cncn1)c1ccc(F)cc1F`, the MIC in experiment [1] was 6.6 µg/mL (≈ 14.8 µM); in experiment [2], 36 µg/mL (≈ 80.7 µM).
On to `C[C@@H](n1cnc2cc(C(=N)NS(N)(=O)=O)ccc2c1=O)[C@](O)(Cn1cncn1)c1ccc(F)cc1F`, for which the Protection in the experiment with Candida albicans [5] and in the experiment with Candida albicans [6] was 0% in each case. Also, the figures for the MIC in experiment [1] and in experiment [2] were 40 µg/mL (≈ 77.1 µM) and > 80 µg/mL, respectively.
For the compound `C[C@@H](n1cnc2ccc(F)cc2c1=O)[C@](O)(Cn1cncn1)c1ccc(F)cc1F`, the Protection with Candida albicans [3] and in the experiment with Candida albicans [4] was 0% each time. The MIC in experiment [1] was 2.4 µg/mL (≈ 5.78 µM); in experiment [2], > 80 µg/mL.
Take `C[C@@H](n1cnc2cc(F)c(F)cc2c1=O)[C@](O)(Cn1cncn1)c1ccc(F)cc1F`: the Protection worked out at 10% in the experiment with Candida albicans [3] and 0% with Candida albicans [4]. In addition, the MIC in experiment [1] is 1.7 µg/mL (≈ 3.92 µM); in experiment [2], 70 µg/mL (≈ 162 µM).
`C[C@@H](n1cnc2cc(N(C)C)c(F)cc2c1=O)[C@](O)(Cn1cncn1)c1ccc(F)cc1F`: the Protection with Candida albicans [3] and in the experiment with Candida albicans [4] was 0% in each case. Further, the figures for the minimum inhibitory concentration (MIC) in experiment [1] and in experiment [2] were 1.4 µg/mL (≈ 3.05 µM) and 22 µg/mL (≈ 48 µM), respectively.
On to `C[C@@H](n1cnc2cc(-n3cncn3)ccc2c1=O)[C@](O)(Cn1cncn1)c1ccc(F)cc1F`, for which the values for the Protection in the experiment with Candida albicans [5] and in the experiment with Candida albicans [6] were 70% and <50%, respectively. The minimum inhibitory concentration (MIC) in experiment [1] came out at 6.6 µg/mL (≈ 14.2 µM); in experiment [2] it was 80 µg/mL (≈ 172 µM).
For `C[C@@H](n1cnc2cc(Oc3ccc(Cl)cc3)ccc2c1=O)[C@](O)(Cn1cncn1)c1ccc(F)cc1F` the same measures were 100%, 80%, 0.7 µg/mL (≈ 1.34 µM) and 7.1 µg/mL (≈ 13.6 µM).
For the compound `C[C@@H](n1cnc2cc(N3CCN(C)CC3)ccc2c1=O)[C@](O)(Cn1cncn1)c1ccc(F)cc1F`, the Protection was 20% in the experiment on Candida albicans [5] and 0% in the experiment on Candida albicans [6]. The results for the MIC in experiment [1] and in experiment [2] were 19 µg/mL (≈ 38.3 µM) and > 80 µg/mL, respectively.
As for `C[C@@H](n1cnc2ccc(Br)cc2c1=O)[C@](O)(Cn1cncn1)c1ccc(F)cc1F`, the Protection with Candida albicans [3] turned out to be 100%; in the experiment on Candida albicans [4], 0%. The MIC was found to be 1.6 µg/mL (≈ 3.36 µM) in experiment [1] and 45 µg/mL (≈ 94.5 µM) in experiment [2].
In the case of `C[C@@H](n1cnc2cc(OCC(F)(F)F)ccc2c1=O)[C@](O)(Cn1cncn1)c1ccc(F)cc1F`, the Protection with Candida albicans [5] and in the experiment with Candida albicans [6] was 100% in each case. Also, the MIC in experiment [1] was determined as 1 µg/mL (≈ 2.02 µM); in experiment [2], 15 µg/mL (≈ 30.3 µM).
Turning to `C[C@@H](n1cnc2cc(N)c(F)cc2c1=O)[C@](O)(Cn1cncn1)c1ccc(F)cc1F`, the figures for the MIC in experiment [1] and in experiment [2] were 8.7 µg/mL (≈ 20.2 µM) and 50 µg/mL (≈ 116 µM), respectively.
Regarding `C[C@@H](n1cnc2cccc(F)c2c1=O)[C@](O)(Cn1cncn1)c1ccc(F)cc1F`, the Protection in the experiment on Candida albicans [3] and in the experiment with Candida albicans [4] was 0% throughout. Besides, the minimal inhibitory concentration (MIC) in experiment [1] turned out to be 4.3 µg/mL (≈ 10.4 µM); in experiment [2], 57 µg/mL (≈ 137 µM).

By MIC is commonly meant the lowest concentration that inhibits growth of the organism.
